Reference: ChEMBL document CHEMBL4825662 (J Med Chem, 2021)
≈ marks a conversion by molar mass, not a printed value.

Columns and labels:
[1] = Cytotoxicity against human Hep2 cells; format: cell-based; settings: HEp-2 cells
How it was run: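 Hep2 cells were cultured in parallel with the plaque assays at compound concentrations of 0.01 nM to 100 μM. Viability was read by MTT, CellTox green or CellTiter-Glo.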

[2] = tested on: Human orthopneumovirus; experiment: Antiviral activity against Respiratory syncytial virus A2 infected in human Hep2 cells by Plaque reduction assay; format: functional, organism-based; settings: A2, HEp-2
How it was run: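 Hep2 cells were infected with RSV strain A2 in the presence of compound. Plaques were detected by immunostaining after 48 h. Values are the average of at least two testing occasions.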

[3] = Intrinsic clearance in Beagle dog liver microsomes preincubated followed by NADPH addition and measured up to 45 mins by LC-MS/MS analysis; format: ADME, Canis lupus familiaris, Microsome
[4] = Protein binding in human plasma assessed as unbound fraction at 5 uM by LC-MS/MS analysis based equilibrium dialysis method; format: ADME, cell-free
[5] = Intrinsic clearance in Sprague-Dawley rat liver microsomes preincubated followed by NADPH addition and measured up to 45 mins by LC-MS/MS analysis; format: ADME, Microsome
[6] = tested on: Human orthopneumovirus; experiment: Antiviral activity against Respiratory syncytial virus A2 infected in African green monkey Vero cells by Plaque reduction assay; format: functional, organism-based
[7] = Intrinsic clearance in human liver microsomes preincubated followed by NADPH addition and measured up to 45 mins by LC-MS/MS analysis; format: ADME, Microsome
[8] = Protein binding in rat plasma assessed as unbound fraction at 5 uM by LC-MS/MS analysis based equilibrium dialysis method; format: ADME, cell-free
[9] = Protein binding in dog plasma assessed as unbound fraction at 5 uM by LC-MS/MS analysis based equilibrium dialysis method; format: ADME, cell-free, Canis lupus familiaris
[10] = Apparent permeability of compound in wild type MDCK at 10 uM incubated for 1 hr by LC-MS/MS assay; format: ADME, Canis lupus familiaris; settings: dog
[11] = Cytotoxicity against African green monkey Vero cells by MTT assay; format: cell-based; settings: chlorocebus sabaeus
How it was run: (§1)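 Viability was assessed by MTT after culture with compound at 0.01 nM to 100 μM, run in parallel with plaque reduction assays. Values are the average of at least two testing occasions.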

[12] = Half life in human liver microsomes preincubated followed by NADPH addition and measured up to 45 mins by LC-MS/MS analysis; format: ADME, Microsome
[13] = Half life in Beagle dog liver microsomes preincubated followed by NADPH addition and measured up to 45 mins by LC-MS/MS analysis
[14] = Half life in Sprague-Dawley rat liver microsomes preincubated followed by NADPH addition and measured up to 45 mins by LC-MS/MS analysis; format: ADME, Microsome
[15] = Kinetic solubility of compound in PBS at 200 uM at pH 7.4 by LC-MS/LC-UV analysis; format: physicochemical; settings: read-out: Kinetic_solubility
How it was run: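 Compound added from DMSO into PBS pH 7.4; precipitation measured across a range of concentrations.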

[16] = target: Fusion glycoprotein F0 (Human respiratory syncytial virus A (strain A2), UniProt P03420); experiment: Inhibition of Respiratory syncytial virus fusion protein
How it was run: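 293T cells cotransfected with codon-optimized RSV A2 F plasmid and a GAL4-responsive luciferase reporter, mixed after 24 h with a second 293T population expressing GAL4-NF-κB transactivator. Threefold serial compound dilutions present during mixing; F-mediated fusion read as luciferase after 24 h. IC₅₀ averaged over at least two testing occasions.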

[17] = tested on: Human orthopneumovirus; experiment: Antiviral activity against Respiratory syncytial virus A2 by Plaque reduction assay; format: functional, organism-based
How it was run: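 Vero cells were infected with RSV A2 for 48 h with compound at 0.01 nM to 100 μM. Plaques were detected by immunostaining. Values are the average of at least two testing occasions.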

[18] = Cmax in CD1 mouse at 10 mg/kg, po measured after 0.083 to 24 hrs by UHPLC-TOF method; format: ADME, organism-based; parameters: route oral, time 0.083-24 hrs, dose 10 mg/kg; settings: in vivo
[19] = Half life in CD1 mouse at 10 mg/kg, po measured after 0.083 to 24 hrs by UHPLC-TOF method; format: ADME, organism-based; settings: in vivo, time 0.083-24 hrs
[20] = Apparent permeability across basolateral side to apical side in MDCK-MDR1 cells at 10 uM measured at 60 mins by LC-MS/MS analysis; format: ADME, cell-based, Canis lupus familiaris; settings: dog
[21] = Oral bioavailability in CD1 mouse at 10 mg/kg measured after 0.03 to 24 hrs by UHPLC-TOF method; format: ADME, organism-based; settings: in vivo, time 0.03-24 hrs
How it was run: (§2)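 Male CD-1 mice, acclimatized and individually housed, dosed IV and PO as amorphous-solid suspension. Terminal cardiac-puncture blood into heparinized tubes on wet ice, centrifuged at 4 °C within 15 min; plasma snap-frozen at −20 °C. IV arm sampled 2 min–24 h, oral arm 5 min–24 h. Plasma analysed by UHPLC-quadrupole-TOF MS.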

[22] = Clearance in CD1 mouse at 1 mg/kg, iv measured after 0.083 to 24 hrs by UHPLC-TOF method; format: ADME, organism-based; settings: in vivo, time 0.083-24 hrs
[23] = Volume of distribution at steady state in CD1 mouse at 1 mg/kg, iv measured after 0.083 to 24 hrs by UHPLC-TOF method; format: ADME, organism-based; settings: in vivo, time 0.083-24 hrs, read-out: Vdss; how it was run: as §2
[24] = Tmax in CD1 mouse at 10 mg/kg, po measured after 0.083 to 24 hrs by UHPLC-TOF method; format: ADME, organism-based; settings: in vivo, time 0.083-24 hrs; how it was run: as §2
[25] = Thermodynamic solubility in PBS at 1 to 100 uM at pH 7.4 by HPLC-UV method; format: physicochemical; settings: dose 1-100 µM, read-out: Therm_solubility
[26] = tested on: Human orthopneumovirus; experiment: Antiviral activity against Respiratory syncytial virus A2 infected in human Huh7 cells by Plaque reduction assay; format: functional, organism-based; settings: A2, Huh-7
How it was run: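 Huh-7 cells were infected with RSV strain A2 in the presence of compound. Values are the average of at least two testing occasions.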

[27] = Apparent permeability across apical to basolateral side in MDCK-MDR1 cells at 10 uM measured at 60 mins by LC-MS/MS analysis; format: ADME, cell-based, Canis lupus familiaris; settings: dog
[28] = Efflux ratio of apparent permeability in MDCK-MDR1 cells at 10 uM measured at 60 mins by LC-MS/MS analysis; format: ADME, cell-based, Canis lupus familiaris; settings: dog
[29] = Cytotoxicity against human HepG2 cells by MTT assay; format: cell-based; how it was run: as §1
[30] = Cmax in Sprague-Dawley rat at 5 mg/kg, po administered via gavage measured after 0.02 to 24 hrs by tandem liquid chromatography/mass spectrometry; format: ADME, organism-based; parameters: route oral, dose 5 mg/kg, time upper 24 hrs, time lower 0.02 hrs; settings: in vivo
How it was run: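 Male Sprague–Dawley rats weighing 200–250 g, 3 per route, were used. The i.v. bolus was 1 mg/kg at 1 mg/mL in 40:60 dimethylacetamide/saline. Oral gavage doses were 5 or 10 mg/kg at 5 mg/mL in 1% methyl cellulose with 0.1% Tween 80. Heparinized blood was taken at 0.02–24 h (ten time points). Plasma was analyzed by LC-MS/MS after acetonitrile precipitation.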

[31] = Oral bioavailability in Sprague-Dawley rat at 10 mg/kg administered via gavage measured after 0.02 to 24 hrs by tandem liquid chromatography/mass spectrometry; format: ADME, organism-based; settings: in vivo, time 0.02-24 hrs
How it was run: (§3)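 Male Sprague–Dawley rats (200–250 g), 3 per route. IV bolus at 1 mg/kg, 1 mg/mL in 40:60 dimethylacetamide/saline; oral gavage at 5 or 10 mg/kg, 5 mg/mL in 1% methyl cellulose, 0.1% Tween 80 in water. Serial blood at 0.02–24 h (ten points) into heparin, spun at 4 °C, plasma frozen; acetonitrile protein precipitation, ESI LC-MS/MS with matrix curve and internal standards.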

[32] = Clearance in Sprague-Dawley rat at 1 mg/kg, iv administered […] measured after 0.02 to 24 hrs by tandem liquid chromatography/mass spectrometry; format: ADME, organism-based; settings: in vivo, time 0.02-24 hrs
[33] = Volume of distribution at steady state in Sprague-Dawley rat at 1 mg/kg, iv administered […] measured after 0.02 to 24 hrs by tandem liquid chromatography/mass spectrometry; format: ADME, organism-based; settings: in vivo, time 0.02-24 hrs, read-out: Vdss; how it was run: as §3

Fusion glycoprotein F0, sequence (P03420 26-109 limits assumed): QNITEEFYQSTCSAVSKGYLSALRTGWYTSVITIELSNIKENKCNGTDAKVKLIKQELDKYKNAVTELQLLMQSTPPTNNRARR
Fusion glycoprotein F0, sequence (P03420 137-574 limits assumed): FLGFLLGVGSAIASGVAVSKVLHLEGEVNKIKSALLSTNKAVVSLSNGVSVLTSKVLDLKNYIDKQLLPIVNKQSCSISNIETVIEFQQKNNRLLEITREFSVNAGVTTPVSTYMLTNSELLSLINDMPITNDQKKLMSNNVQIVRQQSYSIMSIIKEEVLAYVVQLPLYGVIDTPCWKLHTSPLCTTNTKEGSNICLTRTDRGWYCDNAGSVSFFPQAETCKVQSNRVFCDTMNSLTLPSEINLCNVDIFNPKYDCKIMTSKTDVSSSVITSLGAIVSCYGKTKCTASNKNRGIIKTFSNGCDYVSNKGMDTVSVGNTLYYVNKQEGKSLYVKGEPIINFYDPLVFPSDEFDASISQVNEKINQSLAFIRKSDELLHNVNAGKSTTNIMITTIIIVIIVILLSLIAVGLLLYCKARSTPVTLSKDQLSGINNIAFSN

N=C(N)c1ccc2c(c1)nc(CN1C(=O)C3(CC3)c3ccc(F)cc31)n2CCCC(F)(F)F
CC50 [1]: > 20000 nM | EC50 [2]: 0.5 nM

CC(=O)NCc1ccc2c(c1)nc(CN1C(=O)C3(CC3)c3ccc(F)cc31)n2CCCC(F)(F)F
CC50 [1]: > 20000 nM | EC50 [2]: 107 nM

CC(C)CCn1c(CN2C(=O)C3(CC3)c3cc(F)ccc32)nc2cc(CN)ccc21
intrinsic clearance [3]: < 29 µL/min | fraction unbound at 5 µM [4]: 0.11 | Microsomal intrinsic clearance [5]: < 29 µL/min | EC50 [6]: 4.2 nM | intrinsic clearance (CLint) [7]: 344 µL/min | fraction unbound at 5 µM [8]: 0.19 | fraction unbound at 5 µM [9]: 0.15 | Papp at 1 h, 10 µM [10]: 7.3 ×10⁻⁶ cm/s | CC50 [11]: 7600 nM

CC(C)CCn1c(CN2C(=O)C3(CCCC3)c3ccncc32)nc2cc(CN)ccc21
intrinsic clearance [3]: < 28 µL/min | fraction unbound at 5 µM [4]: 0.17 | half-life [12]: 0.1 h | Microsomal intrinsic clearance [5]: < 31 µL/min | half-life [13]: > 1.67 h | half-life [14]: > 1.48 h | EC50 [6]: 310 nM | solubility kinetic at 200 µM [15]: 160 µM (≈ 66.8 µg/mL) | intrinsic clearance (CLint) [7]: 488 µL/min | fraction unbound at 5 µM [8]: 0.24 | fraction unbound at 5 µM [9]: 0.14 | Papp at 1 h, 10 µM [10]: 11 ×10⁻⁶ cm/s | CC50 [11]: 23100 nM

CC(C)CCn1c(CN2C(=O)C3(CC3)c3ccncc32)nc2cc(CN)ccc21
IC50 [16]: 0.9 nM | EC50 [17]: 2.1 nM

N=C(N)NCc1ccc2c(c1)nc(CN1C(=O)C3(CC3)c3ccc(F)cc31)n2CCCC(F)(F)F
CC50 [1]: > 20000 nM | EC50 [2]: 21.1 nM

CC(C)CCn1c(CN2C(=O)C3(CC3)c3cccnc32)nc2cc(CN)ccc21
IC50 [16]: 0.9 nM | Cmax [18]: 200 ng/mL | intrinsic clearance [3]: 71.3 µL/min | EC50 [17]: 4.1 nM | Microsomal intrinsic clearance [5]: 328 µL/min | half-life [19]: 1 h | Papp B→A at 1 h, 10 µM [20]: 0.1 ×10⁻⁶ cm/s | bioavailability [21]: 18.1% | intrinsic clearance (CLint) [7]: 177 µL/min | clearance [22]: 81.1 mL/min/kg | Vd [23]: 4.5 L/kg | Tmax [24]: 2 h

NCc1ccc2c(c1)nc(CN1C(=O)C3(CC3)c3ccc(F)cc31)n2C1CCC(O)CC1 (stereo unspecified)
Cmax [18]: 47.8 ng/mL | intrinsic clearance [3]: 5.02 µL/min | half-life [12]: 5 h | Microsomal intrinsic clearance [5]: 9.4 µL/min | solubility thermodynamic [25]: 313 µM (≈ 136 µg/mL) | half-life [19]: 0.9 h | EC50 [26]: 1.6 nM | Papp B→A at 1 h, 10 µM [20]: 2.8 ×10⁻⁶ cm/s | half-life [13]: 4.6 h | half-life [14]: 2.45 h | Papp A→B at 1 h, 10 µM ([27]; MDCK-MDR1): 0.1 ×10⁻⁶ cm/s | efflux ratio at 1 h, 10 µM ([28]; MDCK-MDR1): 21 | bioavailability [21]: 4.4% | intrinsic clearance (CLint) [7]: 4.6 µL/min | clearance [22]: 82.7 mL/min/kg | CC50 [29]: > 25000 nM | Vd [23]: 3.8 L/kg | Tmax [24]: 0.1 h

CC(C)CCn1c(CN2C(=O)C3(CC3)c3cccc(F)c32)nc2cc(CN)ccc21
Cmax [30]: 31.3 ng/mL | intrinsic clearance [3]: 2.23 µL/min | fraction unbound at 5 µM [4]: 0.42 | Microsomal intrinsic clearance [5]: 37.8 µL/min | solubility thermodynamic [25]: 1230 µM (≈ 500 µg/mL) | Papp ([27]; mdck-mdr1, 1 h, 10 µM): 0.19 10^-6 cm/s | bioavailability [31]: 8.8% | Ratio ([28]; mdck-mdr1, 1 h, 10 µM): 227 | EC50 [6]: 40.8 nM | intrinsic clearance (CLint) [7]: 7 µL/min | clearance [32]: 108 mL/min/kg | fraction unbound at 5 µM [8]: 0.104 | fraction unbound at 5 µM [9]: 0.147 | CC50 [11]: 31100 nM | Vd [33]: 11.9 L/kg

CC(=O)N1CC2(C1)C(=O)N(Cc1nc3cc(CN)ccc3n1CCC(C)C)c1ccccc12
IC50 [16]: 1.1 nM | EC50 [17]: 2.2 nM

CC(C)CCn1c(CN2C(=O)C3(CCOCC3)c3ccccc32)nc2cc(CN)ccc21
IC50 [16]: 0.69 nM | EC50 [17]: 3.4 nM

NC(=O)c1ccc2c(c1)nc(CN1C(=O)C3(CC3)c3ccc(F)cc31)n2CCCC(F)(F)F
CC50 [1]: > 20000 nM | EC50 [2]: 13.7 nM
